Drawing on ChEMBL document CHEMBL1124703, “Analogues of carbamyl aspartate as inhibitors of dihydroorotase: preparation of boronic acid transition-state analogues and a zinc chelator carbamylhomocysteine” (J Med Chem, 1990), this text covers Ki, Uptake and Cell survival for 3 molecules.

Test [1] addresses Multifunctional protein CAD (Homo sapiens, UniProt P27708). Kind of test: Inhibitory activity against Dihydroorotase (DHO) at pH 6.0. Set-up: species or system Cricetulus griseus.
The test system of test [2] is L1210. Kind of test: Uptake in L1210 cells at a concentration of 210 uM after 24 hr. Particulars: Mus musculus, L1210, 24 h.
Test [3] has as its system L1210. Kind of test: Inhibitory activity against murine L1210 cell growth at a concentration of 250 uM after 8 hr. The class given is functional, Mus musculus.
Test [4] has as its system L1210. Kind of test: Inhibitory activity against murine L1210 cell growth at a concentration of 250 uM after 0h. The class given is functional, Mus musculus. The method in brief: (§1)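 Murine L1210 cells kept in DMEM with 10% FCS and L-glutamine and harvested in log phase. About 1×10^5 cells/mL held 24 h in depleted medium before drug or DMSO vehicle was added. Trypan blue-excluding cells counted by hemacytometer at 0, 24 and 48 h. Three flasks per concentration and six controls; reported as % survival versus control.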

For test [5], the system named is L1210. Kind of test: Inhibitory activity against murine L1210 cell growth at a concentration of 250 uM after 24 hr. Type of test: functional, Mus musculus. The method in brief: as §1
The test system of test [6] is L1210. The test can be described thus: Inhibitory activity against murine L1210 cell growth at a concentration of 100 uM after 0h. Type of test: functional, Mus musculus. The essentials: as §1
Test [7] has as its system L1210. The test can be described thus: Inhibitory activity against murine L1210 cell growth at a concentration of 100 uM after 24 hr. The class given is functional, Mus musculus. The method in brief: as §1
Test [8] relates to L1210. The test can be described thus: Inhibitory activity against murine L1210 cell growth at a concentration of 100 uM after 48 hr.

Chain of Multifunctional protein CAD (P27708 whole entry): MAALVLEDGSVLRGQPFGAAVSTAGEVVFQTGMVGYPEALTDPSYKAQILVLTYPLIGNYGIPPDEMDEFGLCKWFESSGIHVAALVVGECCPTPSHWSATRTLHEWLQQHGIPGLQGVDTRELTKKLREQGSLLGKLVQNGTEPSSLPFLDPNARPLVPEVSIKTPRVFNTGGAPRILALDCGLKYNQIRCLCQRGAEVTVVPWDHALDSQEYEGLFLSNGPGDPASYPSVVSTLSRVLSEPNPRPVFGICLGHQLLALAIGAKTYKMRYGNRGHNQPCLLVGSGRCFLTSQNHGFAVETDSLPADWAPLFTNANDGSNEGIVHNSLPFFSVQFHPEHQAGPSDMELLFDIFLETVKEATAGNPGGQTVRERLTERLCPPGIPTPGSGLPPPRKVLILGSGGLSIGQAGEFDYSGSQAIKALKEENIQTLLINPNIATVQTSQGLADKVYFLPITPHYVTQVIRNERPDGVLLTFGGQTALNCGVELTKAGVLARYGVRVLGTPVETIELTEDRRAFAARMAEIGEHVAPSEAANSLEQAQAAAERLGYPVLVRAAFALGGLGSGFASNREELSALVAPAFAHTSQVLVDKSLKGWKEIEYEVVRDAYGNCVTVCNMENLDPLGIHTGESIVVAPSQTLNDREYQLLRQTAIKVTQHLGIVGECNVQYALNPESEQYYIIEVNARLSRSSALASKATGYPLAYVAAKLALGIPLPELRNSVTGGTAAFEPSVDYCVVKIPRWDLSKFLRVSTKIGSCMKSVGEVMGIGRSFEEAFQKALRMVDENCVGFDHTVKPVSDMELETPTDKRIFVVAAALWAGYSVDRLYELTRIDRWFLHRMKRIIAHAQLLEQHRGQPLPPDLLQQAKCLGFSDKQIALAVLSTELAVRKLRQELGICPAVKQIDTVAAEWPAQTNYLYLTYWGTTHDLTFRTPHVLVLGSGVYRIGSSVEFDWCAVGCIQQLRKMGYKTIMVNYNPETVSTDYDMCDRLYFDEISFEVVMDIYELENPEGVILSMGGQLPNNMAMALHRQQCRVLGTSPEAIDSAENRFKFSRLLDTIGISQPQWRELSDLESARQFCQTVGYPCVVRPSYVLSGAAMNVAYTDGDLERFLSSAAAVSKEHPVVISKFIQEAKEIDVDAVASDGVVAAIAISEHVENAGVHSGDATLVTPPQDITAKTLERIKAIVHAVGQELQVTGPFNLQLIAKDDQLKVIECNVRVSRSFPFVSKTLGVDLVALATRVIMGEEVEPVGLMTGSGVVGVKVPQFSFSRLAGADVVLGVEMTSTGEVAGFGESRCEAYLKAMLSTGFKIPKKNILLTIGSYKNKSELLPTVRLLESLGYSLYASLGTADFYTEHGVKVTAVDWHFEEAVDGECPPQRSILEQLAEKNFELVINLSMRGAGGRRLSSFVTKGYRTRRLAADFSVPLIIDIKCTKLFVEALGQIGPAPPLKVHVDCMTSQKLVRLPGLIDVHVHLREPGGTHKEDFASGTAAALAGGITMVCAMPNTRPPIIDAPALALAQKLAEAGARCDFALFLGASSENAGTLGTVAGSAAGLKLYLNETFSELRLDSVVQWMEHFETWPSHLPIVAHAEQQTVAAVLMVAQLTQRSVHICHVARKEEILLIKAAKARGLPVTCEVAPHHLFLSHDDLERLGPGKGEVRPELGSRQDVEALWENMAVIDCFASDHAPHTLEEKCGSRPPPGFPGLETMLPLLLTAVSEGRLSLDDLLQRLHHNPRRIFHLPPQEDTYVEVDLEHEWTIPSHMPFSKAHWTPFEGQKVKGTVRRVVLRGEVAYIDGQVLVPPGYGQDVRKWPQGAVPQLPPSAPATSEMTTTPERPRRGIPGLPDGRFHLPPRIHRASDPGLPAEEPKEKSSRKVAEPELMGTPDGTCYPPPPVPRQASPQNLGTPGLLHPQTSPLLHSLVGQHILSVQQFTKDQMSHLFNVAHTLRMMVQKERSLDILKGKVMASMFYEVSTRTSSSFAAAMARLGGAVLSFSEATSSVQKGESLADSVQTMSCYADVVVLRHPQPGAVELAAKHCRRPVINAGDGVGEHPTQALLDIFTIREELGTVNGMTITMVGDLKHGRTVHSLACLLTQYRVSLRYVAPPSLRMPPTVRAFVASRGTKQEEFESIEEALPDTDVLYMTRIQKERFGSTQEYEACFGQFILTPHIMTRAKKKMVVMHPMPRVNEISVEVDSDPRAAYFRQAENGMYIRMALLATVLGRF

Usually Ki stands for the dissociation constant of the complex between target and ligand, obtained from inhibition or displacement. A low value points to a stronger hold on the target. Turning to `CCOC(=O)C(CB(O)O)NC(N)=O` (stereo not drawn), the affinity in test [1], expressed as Ki, was 5.07 µM. In the test with L1210 [2], the Uptake at 210 µM was 0.09%.
Consider `NC(=O)BCCNC(CC(=O)O)C(=O)O` (stereo not drawn) [BOROCARBAMYLETHYL ASPARTATE], for which the Cell survival amounted to 80 in the test on L1210 [3], 114 in the test with L1210 [4] and 66 in the test on L1210 [5].
`O=C(O)C[C@H](NC(=O)CP(=O)(O)O)C(=O)O` [PALA]: the Cell survival in the test on L1210 [6] was 96; in the test on L1210 [7], 28; in the test on L1210 [8] it was 22.
